Active and inactive are the calls of the source. The rule behind the calls is not given here.
Legend:
Rattus norvegicus = organism: Rattus norvegicus; assay: Uptake in the thyroid or any of the other tissues tested in rats; NS- No significant activity; type: functional, organism-based; conditions: Thyroid gland
How it was run: (§1)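 Female Fischer 344 rats (10–12 weeks, 170–200 g, food and water ad libitum) received 7.95 μCi of the 125I-labeled barbiturate (sp act ~155 mCi/mmol) in filtered pH 7.4 phosphate buffer via lateral tail vein under ether anesthesia. Four rats per time point were killed at 2 min to 1 day. Thyroid and other organs were excised, rinsed, blotted, weighed and gamma-counted as % injected dose/g.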

[1] = In vivo deiodination was determined; Resistant; type: functional, organism-based; how it was run: as §1

CCOC(=O)C(CC)(CCC/C=C/I)C(=O)O (configuration not stated)
Activity (Rattus norvegicus): inactive | Activity [1]: Resistant

— ChEMBL document CHEMBL1122299, “Potential cerebral perfusion agents: synthesis and evaluation of a radioiodinated vinylalkylbarbituric acid analogue” (J Med Chem, 1983)
